For data set [1], the system named is Human alphaherpesvirus 3. The data set is described as follows: Antiviral activity against thymidine kinase expressing Varicella-Zoster virus Oka in HEL cells assessed as inhibition of viral cytopathicity. Type of data set: functional, organism-based. Particulars: Human alphaherpesvirus 3, Oka. The gist of the method:
(§1)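 VZV input was 20 PFU per HEL cell culture. Cultures were incubated with test compound for 5 days at 37 °C under 5% CO2, then fixed and stained. Viral plaque formation was counted against the untreated control to give the EC50.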

Data set [2] concerns Human alphaherpesvirus 3. Briefly: Antiviral activity against thymidine kinase deficient Varicella-Zoster virus 07/1 in HEL cells assessed as inhibition of viral cytopathicity. Particulars: Human alphaherpesvirus 3, HEL. Format: functional, organism-based. In a few lines:
as §1

Data set [3] can be described thus: Cytotoxicity against HEL cells assessed as morphological alteration after 3 days. Type of data set: cell-based. Particulars: human. In a few lines: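 HEL cell cultures were examined by microscope. Cytotoxicity was recorded as the minimum cytotoxic concentration (MCC), meaning the lowest compound concentration that caused a detectable alteration of cell morphology.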

Data set [4] deals with Human betaherpesvirus 5. Briefly: Antiviral activity against human cytomegalovirus Davis in HEL cells assessed as inhibition of viral cytopathicity. Type of data set: functional, organism-based. Particulars: Human betaherpesvirus 5, Davis. In a few lines: (§2)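 Confluent HEL cell cultures were inoculated with 100 PFU of HCMV. After 2 h adsorption, residual virus was removed and cells were incubated with varying concentrations of test compound. Viral cytopathicity was scored when it reached completion in the untreated virus-infected controls, and the EC50 was taken from this read-out.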

A short description of data set [5]: Cytotoxicity against HEL cells assessed as reduction of growth after 3 days. Particulars: human. Format: cell-based. In a few lines: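 HEL cell suspensions were added to wells holding varying concentrations of test compound. Plates were incubated 3 days at 37 °C in a humidified CO2 incubator, and viable cells were counted with a Coulter Counter. CC50 is the concentration that reduced viable cell number by 50%.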

Data set [6] concerns Human betaherpesvirus 5. The data set is described as follows: Antiviral activity against human cytomegalovirus AD169 in HEL cells assessed as inhibition of viral cytopathicity. Type of data set: functional, organism-based. Particulars: Human betaherpesvirus 5, AD169, HEL. The gist of the method: as §2

SMILES strings stand for the structures. In brackets after ≈: the same amount, converted by molar mass. Some results are limits rather than exact numbers.

As for `Cc1cc(-c2ccco2)c2ncc(CSCCc3ccccc3)n2c1`, the EC50 in the data set with Human alphaherpesvirus 3 [1] was found to be 6.6 µg/mL (≈ 18.9 µM); in the data set with Human alphaherpesvirus 3 [2] it was 7.9 µg/mL (≈ 22.7 µM); in the data set on Human betaherpesvirus 5 [4], 2.7 µg/mL (≈ 7.75 µM); in the data set on Human betaherpesvirus 5 [6], 2.5 µg/mL (≈ 7.17 µM). Also, in data set [3], the MCC at 72 h amounted to 100 µg/mL. The CC50 at 72 h in data set [5] turned out to be 41 µg/mL (≈ 118 µM).
For the compound `Cc1cc(N2CCOCC2)cn2c(CSCCc3ccccc3)cnc12`, the EC50 in the data set on Human alphaherpesvirus 3 [1], with Human alphaherpesvirus 3 [2], in the data set with Human betaherpesvirus 5 [4] and with Human betaherpesvirus 5 [6] was over 20 µg/mL each time. Moreover, the MCC at 72 h in data set [3] is 100 µg/mL. Moreover, the 50% cytotoxic concentration (CC50) at 72 h in data set [5] was 45 µg/mL (≈ 122 µM).
For `Cc1cc(N2CCOCC2)c2ncc(CSCCc3ccccc3)n2c1`, the EC50 with Human alphaherpesvirus 3 [1] is 53.6 µg/mL (≈ 146 µM); in the data set on Human alphaherpesvirus 3 [2] it was 36.6 µg/mL (≈ 99.6 µM); in the data set on Human betaherpesvirus 5 [4] it was 8.2 µg/mL (≈ 22.3 µM); in the data set with Human betaherpesvirus 5 [6], over 4 µg/mL. In addition, the MCC at 72 h in data set [3] was over 100 µg/mL. In addition, the CC50 at 72 h in data set [5] is 49 µg/mL (≈ 133 µM).
Turning to `Cc1cc(N2CCCC2)c2ncc(CSCCc3ccccc3)n2c1`, the EC50 with Human alphaherpesvirus 3 [1] is 35.7 µg/mL (≈ 102 µM); with Human alphaherpesvirus 3 [2], over 20 µg/mL; in the data set on Human betaherpesvirus 5 [4], 20 µg/mL (≈ 56.9 µM); with Human betaherpesvirus 5 [6], over 20 µg/mL. Also, the MCC at 72 h in data set [3] was over 100 µg/mL. Besides, the CC50 at 72 h in data set [5] is over 100 µg/mL.
Take `Cc1cc(-n2ccnc2)cn2c(CSCCc3ccccc3)cnc12`: the EC50 worked out at 10.7 µg/mL (≈ 30.7 µM) with Human alphaherpesvirus 3 [1], 11.4 µg/mL (≈ 32.7 µM) with Human alphaherpesvirus 3 [2], 6.8 µg/mL (≈ 19.5 µM) in the data set with Human betaherpesvirus 5 [4] and 8.9 µg/mL (≈ 25.5 µM) in the data set with Human betaherpesvirus 5 [6]. In addition, the MCC at 72 h in data set [3] turned out to be 100 µg/mL. Moreover, the CC50 at 72 h in data set [5] was determined as 23 µg/mL (≈ 66 µM).
Take `Cc1cc(-c2ccoc2)c2ncc(CSCCc3ccccc3)n2c1`: the EC50 is 20 µg/mL (≈ 57.4 µM) in the data set on Human alphaherpesvirus 3 [1], over 20 µg/mL in the data set on Human alphaherpesvirus 3 [2], 1.3 µg/mL (≈ 3.73 µM) in the data set with Human betaherpesvirus 5 [4] and 1.8 µg/mL (≈ 5.17 µM) with Human betaherpesvirus 5 [6]. The MCC at 72 h in data set [3] stood at 100 µg/mL. For the same compound, the CC50 at 72 h in data set [5] turned out to be 64 µg/mL (≈ 184 µM).
Take `Cc1cc(-n2ccc3cccnc32)cn2c(CSCCc3ccccc3)cnc12`: the EC50 in the data set with Human alphaherpesvirus 3 [1] is over 4 µg/mL; with Human alphaherpesvirus 3 [2], over 4 µg/mL; in the data set on Human betaherpesvirus 5 [4] it was 1.4 µg/mL (≈ 3.51 µM); in the data set on Human betaherpesvirus 5 [6], 2 µg/mL (≈ 5.02 µM). The MCC at 72 h in data set [3] was determined as 20 µg/mL. The CC50 at 72 h in data set [5] was 16 µg/mL (≈ 40.1 µM).
As for `Cc1cc(C#N)cn2c(CSCCc3ccccc3)cnc12`, the EC50 was over 4 µg/mL in the data set with Human alphaherpesvirus 3 [1], over 4 µg/mL in the data set on Human alphaherpesvirus 3 [2], 8.9 µg/mL (≈ 29 µM) in the data set with Human betaherpesvirus 5 [4] and 8.9 µg/mL (≈ 29 µM) in the data set with Human betaherpesvirus 5 [6]. Besides, the MCC at 72 h in data set [3] was 20 µg/mL. In addition, the CC50 at 72 h in data set [5] was determined as 14 µg/mL (≈ 45.5 µM).
As to `Cc1cc(Sc2ccc(N)cc2)cn2c(CSCCc3ccccc3)cnc12`, the EC50 in the data set with Human alphaherpesvirus 3 [1] is over 4 µg/mL; with Human alphaherpesvirus 3 [2], 2.2 µg/mL (≈ 5.42 µM); in the data set on Human betaherpesvirus 5 [4] it was 1.8 µg/mL (≈ 4.44 µM); in the data set with Human betaherpesvirus 5 [6] it was 1.8 µg/mL (≈ 4.44 µM). Moreover, the MCC at 72 h in data set [3] came out at 20 µg/mL. Moreover, in data set [5], the CC50 at 72 h was determined as 23 µg/mL (≈ 56.7 µM).
`Cc1cc(-c2ccsc2)c2ncc(CSCc3ccccc3)n2c1`: the EC50 in the data set with Human alphaherpesvirus 3 [1] amounted to 7.3 µg/mL (≈ 20.8 µM); in the data set on Human alphaherpesvirus 3 [2], 6.5 µg/mL (≈ 18.5 µM); in the data set on Human betaherpesvirus 5 [4] it was 2.1 µg/mL (≈ 5.99 µM); in the data set with Human betaherpesvirus 5 [6], 4 µg/mL (≈ 11.4 µM). Besides, the MCC at 72 h in data set [3] stood at 100 µg/mL. For the same compound, the CC50 at 72 h in data set [5] turned out to be 100 µg/mL (≈ 285 µM).
In the case of `Cc1cc(-c2ccc3[nH]ccc3c2)cn2c(CSCCc3ccccc3)cnc12`, in data set [3], the MCC at 72 h is at least 20 µg/mL. The results for the EC50 in the data set with Human betaherpesvirus 5 [4] and in the data set on Human betaherpesvirus 5 [6] were over 4 µg/mL and over 20 µg/mL, respectively. Moreover, the CC50 at 72 h in data set [5] worked out at 26 µg/mL (≈ 65.4 µM).
In the case of `Cc1cc(-n2ccnc2)c2ncc(CSCCc3ccccc3)n2c1`, the EC50 in the data set with Human alphaherpesvirus 3 [1] was over 4 µg/mL; in the data set on Human alphaherpesvirus 3 [2], over 4 µg/mL; in the data set on Human betaherpesvirus 5 [4], 2.3 µg/mL (≈ 6.6 µM); in the data set on Human betaherpesvirus 5 [6] it was 3.1 µg/mL (≈ 8.9 µM). Moreover, the MCC at 72 h in data set [3] came out at 20 µg/mL. For the same compound, the CC50 at 72 h in data set [5] amounted to 10 µg/mL (≈ 28.7 µM).
`C=Cc1ccc(-c2cc(C)c3ncc(CSCCc4ccccc4)n3c2)cc1`: in data set [3], the MCC at 72 h stood at 20 µg/mL. In addition, the EC50 was 2.9 µg/mL (≈ 7.54 µM) in the data set on Human betaherpesvirus 5 [4] and over 4 µg/mL in the data set on Human betaherpesvirus 5 [6]. The CC50 at 72 h in data set [5] was determined as 14 µg/mL (≈ 36.4 µM).
Consider `Cc1cc(-c2ccsc2)cn2c(CSCc3ccccc3)cnc12`, for which the EC50 in the data set on Human alphaherpesvirus 3 [1] was over 0.8 µg/mL; in the data set on Human alphaherpesvirus 3 [2], over 0.8 µg/mL; with Human betaherpesvirus 5 [4] it was 0.8 µg/mL (≈ 2.28 µM); in the data set on Human betaherpesvirus 5 [6] it was over 0.8 µg/mL. The MCC at 72 h in data set [3] was determined as 4 µg/mL. Besides, the CC50 at 72 h in data set [5] was determined as 9.4 µg/mL (≈ 26.8 µM).
On to `C=Cc1ccc(-c2cc(C)c3ncc(CSCc4ccccc4)n3c2)cc1`, for which, in data set [3], the MCC at 72 h was at least 100 µg/mL. Further, the EC50 was 30 µg/mL (≈ 81 µM) in the data set with Human betaherpesvirus 5 [4] and over 100 µg/mL in the data set on Human betaherpesvirus 5 [6]. Besides, the CC50 at 72 h in data set [5] turned out to be 59 µg/mL (≈ 159 µM).
As for `Cc1cc(-n2cccc2)c2ncc(CSCc3ccccc3)n2c1`, the EC50 in the data set on Human alphaherpesvirus 3 [1] turned out to be 2.2 µg/mL (≈ 6.6 µM); in the data set on Human alphaherpesvirus 3 [2], 1.8 µg/mL (≈ 5.4 µM); in the data set on Human betaherpesvirus 5 [4] it was 2.9 µg/mL (≈ 8.7 µM); with Human betaherpesvirus 5 [6] it was 6.3 µg/mL (≈ 18.9 µM). Besides, in data set [3], the MCC at 72 h amounted to 100 µg/mL. Moreover, the CC50 at 72 h in data set [5] was found to be 15 µg/mL (≈ 45 µM).

Values taken from ChEMBL document CHEMBL1142504, “Influence of 6- or 8-substitution on the antiviral activity of 3-arylalkylthiomethylimidazo[1,2-a]pyridine against human cytomegalovirus (CMV) and varicella-zoster virus (VZV): part II” (Bioorg Med Chem, 2008).
